Results: ChEMBL document CHEMBL4392836, “Second-generation aryl isonitrile compounds targeting multidrug-resistant Staphylococcus aureus” (Bioorg Med Chem, 2019)
Converted amounts (≈) assume the structure as drawn.

Legend:
Staphylococcus aureus [1] = assay: Antibacterial activity against methicillin-resistant Staphylococcus aureus NRS123 USA400 after 18 to 24 hrs by broth microdilution assay; assay type: functional
Outline: (§1)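 CLSI broth microdilution with modifications. Bacteria cultured in TSB and exposed to compounds or control antibiotics in triplicate. Plates incubated aerobically at 37 °C for 18–24 h. MIC is the lowest concentration preventing visible growth.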

Escherichia coli [2] = assay: Antibacterial activity against Escherichia coli BW25113 after 18 to 24 hrs in presence of colistin by broth microdilution method; assay type: functional
Outline: (§2)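 To permeabilize the outer membrane, CLSI broth microdilution in TSB (triplicate) was run with subinhibitory colistin: ¼ × MIC for A. baumannii, E. cloacae and E. coli strains, and P. aeruginosa; ½ × MIC for K. pneumoniae. Plates incubated aerobically at 37 °C for 18–24 h. MIC taken as the lowest concentration with no visible growth.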

Enterobacter cloacae [3] = assay: Antibacterial activity against Enterobacter cloacae BAA1134 after 18 to 24 hrs in presence of colistin by broth microdilution assay; assay type: functional; outline: as §2
Escherichia coli [4] = assay: Antibacterial activity against AcrAB-TolC deficient Escherichia coli […] after 18 to 24 hrs in absence of colistin by broth microdilution method; assay type: functional
Outline: (§3)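 Broth microdilution MIC per CLSI guidelines with modifications. Bacteria grown in TSB and exposed to compounds or control antibiotics in triplicate. Plates incubated aerobically at 37 °C for 18–24 h. MIC taken as the lowest concentration with no visible growth.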

Klebsiella pneumoniae [5] = assay: Antibacterial activity against Klebsiella pneumoniae ATCC BAA-1705 after 18 to 24 hrs in presence of colistin by broth microdilution assay; assay type: functional; outline: as §2
Escherichia coli [6] = assay: Antibacterial activity against AcrAB-TolC deficient Escherichia coli […] after 18 to 24 hrs in presence of colistin by broth microdilution method; assay type: functional; outline: as §2
Klebsiella pneumoniae [7] = assay: Antibacterial activity against Klebsiella pneumoniae ATCC BAA-1705 after 18 to 24 hrs by broth microdilution assay; assay type: functional; outline: as §3
Enterobacter cloacae [8] = assay: Antibacterial activity against Enterobacter cloacae BAA1134 after 18 to 24 hrs by broth microdilution assay; assay type: functional; outline: as §3
Acinetobacter baumannii [9] = assay: Antibacterial activity against Acinetobacter baumannii BAA1605 after 18 to 24 hrs by broth microdilution assay; assay type: functional; outline: as §3
Pseudomonas aeruginosa [10] = assay: Antibacterial activity against Pseudomonas aeruginosa ATCC 15442 after 18 to 24 hrs by broth microdilution assay; assay type: functional; outline: as §3
Escherichia coli [11] = assay: Antibacterial activity against Escherichia coli BW25113 after 18 to 24 hrs in absence of colistin by broth microdilution method; assay type: functional; outline: as §3
Pseudomonas aeruginosa [12] = assay: Antibacterial activity against Pseudomonas aeruginosa ATCC 15442 after 18 to 24 hrs in presence of colistin by broth microdilution assay; assay type: functional; outline: as §2
Acinetobacter baumannii [13] = assay: Antibacterial activity against Acinetobacter baumannii BAA1605 after 18 to 24 hrs in presence of colistin by broth microdilution assay; assay type: functional; outline: as §2
Staphylococcus aureus [14] = assay: Antibacterial activity against methicillin-resistant Staphylococcus aureus USA300 infected in Balb/c mouse assessed as reduction in bacterial burden in wounded skin area at 2% administered topically twice daily for 5 consecutive days measured 12 hrs post last dose relative to control; assay type: functional; set-up: scale not given: the % may be the effect or the level left
Outline: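 Eight-week-old female Balb/c mice (n = 5 per group) received an intradermal injection of 40 μL of 1.32 × 10⁹ CFU/mL MRSA USA300. From abscess formation (~48 h), a 2% suspension in petroleum jelly was applied topically twice daily for 5 days, with a vehicle-only group. Mice were euthanized 12 h after the last dose. Wounds were homogenized in PBS, serially diluted and plated on mannitol salt agar (≥16 h, 37 °C). CFU reduction was calculated against vehicle.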

[15] = Toxicity in wounded skin area of Balb/c mouse infected with methicillin-resistant Staphylococcus aureus USA300 at 2% administered topically twice daily for 5 consecutive days measured 4 times daily during compound dosing; details: in vivo, topical_or_ocular
Outline: (§4)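 Female Balb/c mice with intradermal MRSA USA300 abscesses were treated topically twice daily for 5 days with a 2% suspension in petroleum jelly, alongside a vehicle group. Mice were checked at least four times daily during infection and treatment for adverse reactions. Wounds were examined for inflammation and toxicity.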

Mus musculus = assay: Induction of inflammation in wounded skin area of Balb/c mouse infected with methicillin-resistant Staphylococcus aureus USA300 at 2% administered topically twice daily for 5 consecutive days measured 4 times daily during compound dosing; assay type: organism-based; details: in vivo, topical_or_ocular; outline: as §4
Streptococcus pneumoniae = assay: Antibacterial activity against penicillin-resistant Streptococcus pneumoniae ATCC 700677 after 18 to 24 hrs by broth microdilution assay; assay type: functional
Outline: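 CLSI broth microdilution with modifications. Bacteria exposed to compounds in triplicate and incubated at 37 °C with 5% CO₂ for 18–24 h. MIC is the lowest concentration preventing visible growth.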

[16] = Tmax in human at 625 mg, iv; assay type: ADME; details: in vivo
[17] = Tmax in human at 625 mg, po; assay type: ADME; details: in vivo
[18] = Clearance in human at 625 mg, iv; assay type: ADME; details: in vivo
Staphylococcus aureus [19] = assay: Antibacterial activity against vancomycin-resistant Staphylococcus aureus VRS10 after 18 to 24 hrs by broth microdilution assay; assay type: functional; outline: as §1
[20] = Cmax in human at 625 mg, po; assay type: ADME; set-up: dose 625 mg, route oral; details: in vivo
[21] = tested on: Staphylococcus epidermidis; assay: Antibacterial activity against methicillin-resistant Staphylococcus epidermidis NRS101 after 18 to 24 hrs by broth microdilution assay; assay type: functional; outline: as §1
clinical = details: human, in vivo, iv, 625 mg
Staphylococcus aureus [22] = assay: Antibacterial activity against methicillin-sensitive Staphylococcus aureus NRS107 after 18 to 24 hrs by broth microdilution assay; assay type: functional; outline: as §1
Staphylococcus aureus [23] = assay: Antibacterial activity against vancomycin-resistant Staphylococcus aureus VRS11a after 18 to 24 hrs by broth microdilution assay; assay type: functional; outline: as §1
[24] = Cmax in human at 625 mg, iv; assay type: ADME; set-up: dose 625 mg, route intravenous; details: in vivo
Enterococcus faecium = assay: Antibacterial activity against vancomycin-resistant Enterococcus faecium ATCC 700221 after 18 to 24 hrs by broth microdilution assay; assay type: functional
Outline: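 Broth microdilution per CLSI with modifications. Cultured in BHI and exposed to compounds in triplicate. Incubated aerobically at 37 °C for 18–24 h. MIC read as the lowest concentration with no visible growth.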

Staphylococcus aureus [25] = assay: Antibacterial activity against methicillin-resistant Staphylococcus aureus NRS385 USA500 after 18 to 24 hrs by broth microdilution assay; assay type: functional; outline: as §1
Staphylococcus aureus [26] = assay: Antibacterial activity against methicillin-resistant Staphylococcus aureus USA300 NRS384 after 18 to 24 hrs by broth microdilution assay; assay type: functional; outline: as §1
Staphylococcus aureus [27] = assay: Antibacterial activity against methicillin-resistant Staphylococcus aureus NRS119 after 18 to 24 hrs by broth microdilution assay; assay type: functional; outline: as §1

`N#Cc1ccc(CCc2ccncc2)cc1` gave an MIC (Staphylococcus aureus [1]) of 64 µM (≈ 13.3 µg/mL).

Compound `N#Cc1ccc(CCc2cccc(C#N)c2)cc1` has an MIC (Staphylococcus aureus [1]) of 32 µM (≈ 7.43 µg/mL).

For `N#Cc1ccc(/C=C/c2ccc(C(F)(F)F)cc2)cc1`, the MIC (Staphylococcus aureus [1]) was 32 µM (≈ 8.74 µg/mL).

For `COc1ccc(/C=C/c2ccc(C#N)cc2)cc1`, the MIC (Staphylococcus aureus [1]) was 32 µM (≈ 7.53 µg/mL).

With `N#Cc1ccc(CCc2ccccn2)cc1` the MIC (Staphylococcus aureus [1]) was > 64 µM.

Compound `N#Cc1ccc(/C=C/c2ccccc2C#N)cc1` has an MIC (Staphylococcus aureus [1]) of 16 µM (≈ 3.68 µg/mL).

In the case of `N#Cc1ccc(CCc2ccccc2C#N)cc1`, the MIC (Staphylococcus aureus [1]) is reported as > 64 µM.

`N#Cc1ccc(CCC2CCNc3ccccc32)cc1` (stereo not given) gave an MIC (Staphylococcus aureus [1]) of 32 µM (≈ 8.4 µg/mL).

`CC[C@H]1OC(=O)[C@H](C)[C@@H](O[C@H]2C[C@@](C)(OC)[C@@H](O)[C@H](C)O2)[C@H](C)[C@@H](O[C@@H]2O[C@H](C)C[C@H](N(C)C)[C@H]2O)[C@](C)(O)C[C@@H](C)C(=O)[C@H](C)[C@@H](O)[C@]1(C)O` [ERYTHROMYCIN] showed an MIC (Escherichia coli [2]) of 1 µM, an MIC (Enterobacter cloacae [3]) of 1 µM and an MIC (Escherichia coli [4]) of 2 µM (≈ 1.47 µg/mL). The MIC (Klebsiella pneumoniae [5]) was 16 µM, the MIC (Escherichia coli [6]) was 0.5 µM and the MIC (Klebsiella pneumoniae [7]) was > 64 µM. The MIC (Enterobacter cloacae [8]) was > 64 µM, the MIC (Acinetobacter baumannii [9]) was 16 µM (≈ 11.7 µg/mL) and the MIC (Pseudomonas aeruginosa [10]) was > 64 µM. For the same compound, the MIC (Escherichia coli [11]) was 64 µM (≈ 47 µg/mL), the MIC (Pseudomonas aeruginosa [12]) was 4 µM and the MIC (Acinetobacter baumannii [13]) was 4 µM.

For `CC(=O)O[C@H]1C[C@@]2(C)[C@@H](C[C@@H](O)[C@H]3[C@@]4(C)CC[C@@H](O)[C@@H](C)[C@@H]4CC[C@@]32C)/C1=C(\CCC=C(C)C)C(=O)O` [FUSIDIC ACID], the Activity (Staphylococcus aureus [14]) was 77.78%, the Activity [15] was “Non-Toxic” and the Activity (Mus musculus) was “Non-Toxic”.

In the case of `CC(=O)NC[C@H]1CN(c2ccc(N3CCOCC3)c(F)c2)C(=O)O1` [LINEZOLID], the MIC (Staphylococcus aureus [1]) is reported as 1 µM (≈ 0.337 µg/mL), the MIC (Escherichia coli [2]) is reported as > 64 µM and the MIC (Enterobacter cloacae [3]) is reported as 16 µM. For the same compound, the MIC (Streptococcus pneumoniae) was 2 µM (≈ 0.675 µg/mL), the MIC (Escherichia coli [4]) was 16 µM (≈ 5.4 µg/mL) and the MIC (Klebsiella pneumoniae [5]) was > 64 µM. The MIC (Escherichia coli [6]) was 16 µM, the Tmax [16] was 0.5 h and the Tmax [17] was 1.33 h. The clearance [18] was 1.74 mL/min/kg, the MIC (Staphylococcus aureus [19]) was 2 µM (≈ 0.675 µg/mL) and the Cmax [20] was 12700 ng/mL. The MIC [21] was 2 µM (≈ 0.675 µg/mL), the half-life (clinical) was 4.4 h and the MIC (Klebsiella pneumoniae [7]) was > 64 µM. For the same compound, the MIC (Enterobacter cloacae [8]) was > 64 µM, the MIC (Acinetobacter baumannii [9]) was > 64 µM and the MIC (Staphylococcus aureus [22]) was 2 µM (≈ 0.675 µg/mL). It also gave an MIC (Staphylococcus aureus [23]) of 2 µM (≈ 0.675 µg/mL), a Cmax [24] of 13400 ng/mL and an MIC (Enterococcus faecium) of 0.5 µM (≈ 0.169 µg/mL). The MIC (Pseudomonas aeruginosa [10]) was > 64 µM, the MIC (Staphylococcus aureus [25]) was 4 µM (≈ 1.35 µg/mL) and the MIC (Staphylococcus aureus [26]) was 2 µM (≈ 0.675 µg/mL). For the same compound, the MIC (Escherichia coli [11]) was > 64 µM, the MIC (Pseudomonas aeruginosa [12]) was > 64 µM and the MIC (Acinetobacter baumannii [13]) was > 64 µM. It also gave an MIC (Staphylococcus aureus [27]) of 32 µM (≈ 10.8 µg/mL).

With `CN[C@H](CC(C)C)C(=O)N[C@H]1C(=O)N[C@@H](CC(N)=O)C(=O)N[C@H]2C(=O)N[C@H]3C(=O)N[C@H](C(=O)N[C@H](C(=O)O)c4cc(O)cc(O)c4-c4cc3ccc4O)[C@H](O)c3ccc(c(Cl)c3)Oc3cc2cc(c3O[C@@H]2O[C@H](CO)[C@@H](O)[C@H](O)[C@H]2O[C@H]2C[C@](C)(N)[C@H](O)[C@H](C)O2)Oc2ccc(cc2Cl)[C@H]1O` [VANCOMYCIN] the MIC (Staphylococcus aureus [1]) was 1 µM (≈ 1.45 µg/mL), the MIC (Streptococcus pneumoniae) was 1 µM (≈ 1.45 µg/mL) and the MIC (Staphylococcus aureus [19]) was > 64 µM. The MIC [21] was 4 µM (≈ 5.8 µg/mL), the MIC (Klebsiella pneumoniae [7]) was > 64 µM and the MIC (Enterobacter cloacae [8]) was > 64 µM. The MIC (Acinetobacter baumannii [9]) was 32 µM (≈ 46.4 µg/mL), the MIC (Staphylococcus aureus [22]) was 1 µM (≈ 1.45 µg/mL) and the MIC (Staphylococcus aureus [23]) was > 64 µM. The MIC (Enterococcus faecium) was > 64 µM, the MIC (Pseudomonas aeruginosa [10]) was > 64 µM and the MIC (Staphylococcus aureus [25]) was 1 µM (≈ 1.45 µg/mL). It also gave an MIC (Staphylococcus aureus [26]) of 1 µM (≈ 1.45 µg/mL) and an MIC (Staphylococcus aureus [27]) of 1 µM (≈ 1.45 µg/mL).
